pEC50: −log10 of the molar value.
Assays:
[1] = Cytotoxicity against mock-infected human MT4 cells after 96 hrs by MTT assay; format: cell-based
Procedure, shortened: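 Exponentially growing MT-4 cells were seeded at 1 × 10^5 cells/mL in RPMI-1640 with 10% FBS and held at 37 °C, 5% CO2 with serial compound dilutions. Viability was read by MTT after 96 h. CC50 from linear regression against untreated controls.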

Yellow fever virus = assay: Antiviral activity against Yellow fever virus infected in BHK21 cells assessed as inhibition of virus-induced cytopathogenicity after 3 to 4 days by MTT assay; format: functional, organism-based; conditions: BHK-21
[2] = Cytotoxicity against mock-infected MDBK cells after 48 to 96 hrs by MTT assay; format: cell-based, Bos taurus; conditions: cattle
Procedure, shortened: (§1)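 Mock-infected MDBK (6 × 10^5 cells/mL; MEM-E, 10% horse serum, 1 mM pyruvate) or BHK (1 × 10^6 cells/mL; MEM-E, 10% FBS) cells were incubated at 37 °C, 5% CO2 with serial dilutions from 100 µM, 1:5. Viability by MTT after 48–96 h. CC50 from linear regression against untreated controls.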

[3] = Cytotoxicity against mock-infected BHK21 cells after 48 to 96 hrs by MTT assay; format: functional; conditions: Mesocricetus auratus, BHK-21; procedure, shortened: as §1
Human alphaherpesvirus 1 = assay: Antiviral activity against HSV1 infected in african green monkey Vero 76 cells assessed as reduction in plaque number after 3 days by plaque reduction assay; format: functional, organism-based; conditions: Human alphaherpesvirus 1, Vero, 72 h
[4] = test system: Human immunodeficiency virus 1; assay: Antiviral activity against HIV1 infected in human MT4 cells assessed as inhibition of virus-induced cytopathogenicity after 4 days by MTT assay; format: functional, organism-based; conditions: Human immunodeficiency virus 1, MT4, 96 h
Procedure, shortened: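 MT-4 cells (1 × 10^4/well in RPMI) were infected acutely with HIV-1 IIIB, 100 CCID50 (m.o.i. 0.01), with serial dilutions from 100 µM, 1:5. After 4 days at 37 °C, protection from virus-induced cytopathogenicity was read by MTT. EC50 came from linear regression against untreated controls.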

[5] = test system: Vesicular stomatitis virus; assay: Antiviral activity against Vesicular stomatitis virus infected in african green monkey Vero 76 cells assessed as reduction in plaque number after 2 days by plaque reduction assay; format: functional, organism-based; conditions: 48 h
Reovirus sp. = assay: Antiviral activity against Reovirus type-1 infected in BHK21 cells assessed as inhibition of virus-induced cytopathogenicity after 3 to 4 days by MTT assay; format: functional, organism-based; conditions: BHK-21
Poliovirus 1 = assay: Antiviral activity against Poliovirus type 1 Sabin strain infected in african green monkey Vero 76 cells assessed as reduction in plaque number after 2 days by plaque reduction assay; format: functional, organism-based; conditions: Enterovirus C, 48 h
[6] = Cytotoxicity against mock-infected african green monkey Vero 76 cells after 48 to 96 hrs by MTT assay; format: cell-based; conditions: chlorocebus sabaeus, mock-infected Vero 76 cells
[7] = test system: Bovine viral diarrhea virus 1; assay: Antiviral activity against Bovine viral diarrhea virus infected in MDBK cells assessed as inhibition of virus-induced cytopathogenicity after 3 to 4 days by MTT assay; format: functional, organism-based; conditions: Bovine viral diarrhea virus isolates and strains
Coxsackievirus B5 = assay: Antiviral activity against Coxsackievirus B5 infected in african green monkey Vero 76 cells assessed as reduction in plaque number after 3 days by plaque reduction assay; format: functional, organism-based; conditions: Enterovirus B, 72 h
[8] = test system: Respiratory syncytial virus; assay: Antiviral activity against Respiratory syncytial virus infected in african green monkey Vero 76 cells assessed as reduction in plaque number after 5 days by plaque reduction assay; format: functional, organism-based; conditions: human respiratory syncytial virus, 120 h
Vaccinia virus = assay: Antiviral activity against Vaccinia Virus infected in african green monkey Vero 76 cells assessed as reduction in plaque number after 3 days by plaque reduction assay; format: functional, organism-based; conditions: Orthopoxvirus vaccinia, 72 h

SMILES | CC50 at 96 h [1] [µM] | pEC50 (Yellow fever virus) | CC50 [2] [µM] | CC50 [3] [µM] | pEC50 (Human alphaherpesvirus 1) | pEC50 [4] | pEC50 [5] | pEC50 (Reovirus sp.) | pEC50 (Poliovirus 1) | CC50 [6] [µM] | pEC50 [7] | pEC50 (Coxsackievirus B5) | pEC50 [8] | pEC50 (Vaccinia virus)
CC1(c2nc3cc(Cl)c(Cl)cc3[nH]2)CCC(CO)C(C)(C)O1 (configuration not stated) | 33 | < 4.00 | > 100 | > 100 | 4.22 | < 4.00 | < 4.00 | < 4.00 | 4.92 | > 100 | 4.34 | – | – | –
ClC1(Cl)C2CCOC21n1cnc2ccccc21 (configuration not stated) | 33 | – | – | – | – | < 4.00 | – | – | – | – | – | – | – | –
c1ccc2[nH]c(C3CCCCO3)nc2c1 (configuration not stated) | > 100 | < 4.00 | > 100 | > 100 | < 4.00 | < 4.00 | < 4.00 | < 4.00 | < 4.00 | > 100 | < 4.00 | – | – | –
c1ccc2c(c1)ncn2C1CCCCO1 (configuration not stated) | > 100 | < 4.00 | > 100 | > 100 | – | < 4.00 | – | – | – | – | < 4.00 | – | – | –
Clc1cc2ncn(C3CCCO3)c2cc1Cl (configuration not stated) | > 100 | < 4.00 | > 100 | > 100 | – | < 4.00 | – | < 4.00 | – | – | < 4.00 | – | – | –
CC1(c2nc3ccccc3[nH]2)CCC(C(N)=O)C(C)(C)O1 (configuration not stated) | > 100 | < 4.00 | > 100 | > 100 | < 4.00 | < 4.00 | < 4.00 | < 4.00 | < 4.00 | > 100 | < 4.00 | – | – | –
CC1(c2nc3ccccc3[nH]2)CCC(C#N)C(C)(C)O1 (configuration not stated) | > 100 | < 4.00 | > 100 | > 100 | < 4.00 | < 4.00 | < 4.00 | < 4.00 | < 4.00 | > 100 | < 4.00 | – | – | –
Clc1cc2nc(C3CCCO3)[nH]c2cc1Cl (configuration not stated) | – | < 4.00 | > 100 | > 100 | – | – | – | – | – | – | < 4.00 | – | – | –
Clc1cc2nc(C3CCCCO3)[nH]c2cc1Cl (configuration not stated) | 6 | < 4.00 | > 100 | > 100 | < 4.00 | < 4.00 | < 4.00 | < 4.00 | 4.22 | > 100 | < 4.00 | – | – | –
O=C1c2ccccc2-n2c(nc3cccnc32)CN1C[C@@H]1CCCN2CCCC[C@H]12 | 31 | < 4.00 | 91 | 37 | – | < 4.00 | < 4.00 | – | < 4.00 | > 90 | 4.77 | < 4.00 | < 4.00 | < 4.00
CCN(CC)CCCn1c(-c2ccc(OC)cc2)nc2cc(C(F)(F)F)ccc21 | > 100 | < 4.00 | > 100 | 76 | < 4.00 | < 4.00 | < 4.00 | < 4.00 | < 4.00 | > 100 | < 4.00 | < 4.00 | < 4.00 | < 4.00
COc1ccc(-c2nc3cc(Cl)ccc3n2[C@H]2CCCN3CCCC[C@H]23)cc1 | > 100 | < 4.00 | > 100 | > 100 | < 4.00 | < 4.00 | < 4.00 | < 4.00 | < 4.00 | > 100 | 4.44 | < 4.00 | < 4.00 | < 4.00
COc1ccc(-c2nc3cc(Cl)ccc3n2[C@@H]2CCCN3CCCC[C@H]23)cc1 | > 100 | < 4.00 | > 100 | > 100 | < 4.00 | < 4.00 | < 4.00 | < 4.00 | < 4.00 | > 100 | < 4.00 | < 4.00 | < 4.00 | < 4.00
FC(F)(F)c1ccc2c(c1)nc(-c1ccccc1)n2C[C@@H]1CCCN2CCCC[C@H]12 | 46 | < 4.00 | 35 | 75 | < 4.00 | < 4.00 | < 4.00 | < 4.00 | < 4.00 | 90 | < 4.00 | < 4.00 | < 4.00 | < 4.00
Fc1cccc(F)c1-c1nc2cc(C(F)(F)F)ccc2n1C[C@@H]1CCCN2CCCC[C@H]12 | 57 | < 4.00 | 36 | 18 | < 4.00 | < 4.00 | < 4.00 | < 4.00 | 4.22 | ≥ 100 | < 4.00 | < 4.00 | < 4.00 | < 4.00
COc1ccc(-c2nc3cc(C(F)(F)F)ccc3n2C[C@@H]2CCCN3CCCC[C@H]23)cc1 | 25 | < 4.00 | > 100 | 65 | < 4.00 | < 4.00 | < 4.00 | 4.57 | < 4.00 | 75 | < 4.00 | < 4.00 | < 4.00 | < 4.00
CCCCn1c(-c2ccc(OC)cc2)nc2cc(C(F)(F)F)ccc21 | > 100 | < 4.00 | 22 | 35 | < 4.00 | < 4.00 | < 4.00 | < 4.00 | 4.60 | 80 | < 4.00 | < 4.00 | < 4.00 | < 4.00
COCCn1c(-c2ccc(OC)cc2)nc2cc(C(F)(F)F)ccc21 | 80 | < 4.00 | > 100 | > 100 | < 4.00 | < 4.00 | < 4.00 | < 4.00 | < 4.00 | > 100 | < 4.00 | < 4.00 | < 4.00 | < 4.00
CC(CC(=O)O)n1c(-c2ccccc2)nc2ccccc21 (configuration not stated) | > 100 | < 4.00 | > 100 | > 100 | < 4.00 | < 4.00 | < 4.00 | < 4.00 | < 4.00 | > 100 | < 4.00 | < 4.00 | < 4.00 | < 4.00
FC(F)(F)c1ccc2[nH]c(C3CCCCO3)nc2c1 (configuration not stated) | 97 | < 4.00 | > 100 | > 100 | < 4.00 | < 4.00 | < 4.00 | < 4.00 | < 4.00 | > 100 | < 4.00 | – | – | –
Clc1ccc2[nH]c(C3CCCCO3)nc2c1 (configuration not stated) | > 100 | < 4.00 | > 100 | > 100 | < 4.00 | < 4.00 | < 4.00 | < 4.00 | 4.70 | > 100 | < 4.00 | – | – | –
COc1ccc(-c2nc3cc(C(F)(F)F)ccc3n2CCN(C)C)cc1 | > 100 | < 4.00 | > 100 | > 100 | < 4.00 | < 4.00 | < 4.00 | < 4.00 | < 4.00 | > 100 | < 4.00 | < 4.00 | < 4.00 | < 4.00
Nc1nc2c(ncn2COCCO)c(=O)[nH]1 [ACYCLOVIR] | > 100 | < 4.00 | > 100 | > 100 | 5.92 | – | < 4.00 | < 4.00 | < 4.00 | > 100 | < 4.00 | < 4.00 | < 4.00 | < 4.00
O=C1Nc2ccc(Cl)cc2[C@@](C#CC2CC2)(C(F)(F)F)O1 [EFAVIRENZ] | 38 | – | – | – | – | – | – | – | – | – | – | – | – | –
